pIC50: −log10 of the molar value. Calls of active or inactive are those of the source. The rule behind the calls is not given here.
Columns and labels:
[1] = biological target: Histone-lysine N-methyltransferase KMT5C (Homo sapiens) (UniProt Q86Y97); assay: Inhibition of SUV420H2 (unknown origin) at 1 to 10 uM; details: dose 1-10 µM
Procedure, shortened: (§1)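 Part of a 33-methyltransferase selectivity panel covering 8 PRMTs, 21 PKMTs, 3 DNMTs and 1 RNA methyltransferase. Each compound was tested at 1 μM and at 10 μM, with n = 3.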

[2] = biological target: Histone-lysine N-methyltransferase SUV39H2 (Homo sapiens) (UniProt Q9H5I1); assay: Inhibition of SUV39H2 (unknown origin) at 1 to 10 uM; details: dose 1-10 µM; procedure, shortened: as §1
[3] = biological target: Histone-lysine N-methyltransferase KMT5B (Homo sapiens) (UniProt Q4FZB7); assay: Inhibition of SUV420H1 (unknown origin) at 1 to 10 uM; details: dose 1-10 µM; procedure, shortened: as §1
[4] = biological target: Histone-lysine N-methyltransferase SUV39H1 (Homo sapiens) (UniProt O43463); assay: Inhibition of SUV39H1 (unknown origin) at 1 to 10 uM; details: dose 1-10 µM; procedure, shortened: as §1
[5] = biological target: Histone-lysine N-methyltransferase SETDB1 (Homo sapiens) (UniProt Q15047); assay: Inhibition of SETDB1 (unknown origin) at 1 to 10 uM; details: dose 1-10 µM; procedure, shortened: as §1
[6] = biological target: Histone-lysine N-methyltransferase EHMT2 (Homo sapiens) (UniProt Q96KQ7); assay: Inhibition of G9a (unknown origin) at 1 to 10 uM; details: dose 1-10 µM; procedure, shortened: as §1
[7] = biological target: Histone-lysine N-methyltransferase EHMT1 (Homo sapiens) (UniProt Q9H9B1); assay: Inhibition of GLP (unknown origin) at 1 to 10 uM; details: dose 1-10 µM; procedure, shortened: as §1
[8] = biological target: Protein arginine N-methyltransferase 8 (Homo sapiens) (UniProt Q9NR22); assay: Inhibition of PRMT8 (unknown origin) at 1 to 10 uM; details: dose 1-10 µM; procedure, shortened: as §1
[9] = biological target: Protein arginine N-methyltransferase 5 (Homo sapiens) (UniProt O14744); assay: Inhibition of PRMT5 (unknown origin) at 1 to 10 uM; details: dose 1-10 µM; procedure, shortened: as §1
[10] = biological target: Protein arginine N-methyltransferase 7 (Homo sapiens) (UniProt Q9NVM4); assay: Inhibition of PRMT7 (unknown origin) at 1 to 10 uM; details: dose 1-10 µM; procedure, shortened: as §1
[11] = biological target: Histone-arginine methyltransferase CARM1 (Homo sapiens) (UniProt Q86X55); assay: Inhibition of PRMT4 (unknown origin) at 1 to 10 uM; details: dose 1-10 µM; procedure, shortened: as §1
[12] = biological target: Protein arginine N-methyltransferase 3 (Homo sapiens) (UniProt O60678); assay: Inhibition of PRMT3 (unknown origin) at 1 to 10 uM; details: dose 1-10 µM; procedure, shortened: as §1
[13] = biological target: Protein arginine N-methyltransferase 1 (Homo sapiens) (UniProt Q99873); assay: Inhibition of PRMT1 (unknown origin) at 1 to 10 uM; details: dose 1-10 µM; procedure, shortened: as §1
[14] = biological target: Histone-lysine N-methyltransferase SETD7 (Homo sapiens) (UniProt Q8WTS6); assay: Inhibition of SETD7 (unknown origin) at 1 to 10 uM; details: dose 1-10 µM; procedure, shortened: as §1
[15] = biological target: N-lysine methyltransferase KMT5A (Homo sapiens) (UniProt Q9NQR1); assay: Inhibition of SETD8 (unknown origin) at 1 to 10 uM; details: dose 1-10 µM; procedure, shortened: as §1
[16] = biological target: Histone-lysine N-methyltransferase 2A (Homo sapiens) (UniProt Q03164); assay: Inhibition of MLL1 (unknown origin) at 1 to 10 uM; details: dose 1-10 µM; procedure, shortened: as §1
[17] = biological target: Histone-lysine N-methyltransferase 2C (Homo sapiens) (UniProt Q8NEZ4); assay: Inhibition of MLL3 (unknown origin) at 1 to 10 uM; details: dose 1-10 µM; procedure, shortened: as §1
[18] = biological target: Histone-lysine N-methyltransferase PRDM9 (Homo sapiens) (UniProt Q9NQV7); assay: Inhibition of PRDM9 (unknown origin) at 1 to 10 uM; details: dose 1-10 µM; procedure, shortened: as §1
[19] = biological target: Histone-lysine N-methyltransferase EZH2 (Homo sapiens) (UniProt Q15910); assay: Inhibition of PRC2 (unknown origin) at 1 to 10 uM; details: dose 1-10 µM; procedure, shortened: as §1
[20] = biological target: Histone-lysine N-methyltransferase SETD2 (Homo sapiens) (UniProt Q9BYW2); assay: Inhibition of SETD2 (unknown origin) at 1 to 10 uM; details: dose 1-10 µM; procedure, shortened: as §1
[21] = biological target: N-lysine methyltransferase SMYD2 (Homo sapiens) (UniProt Q9NRG4); assay: Inhibition of SMYD2 (unknown origin) at 1 to 10 uM; details: dose 1-10 µM; procedure, shortened: as §1
[22] = biological target: Histone-lysine N-methyltransferase SMYD3 (Homo sapiens) (UniProt Q9H7B4); assay: Inhibition of SMYD3 (unknown origin) at 1 to 10 uM; details: dose 1-10 µM; procedure, shortened: as §1
[23] = biological target: RNA 5'-monophosphate methyltransferase (Homo sapiens) (UniProt Q7Z5W3); assay: Inhibition of BCDIN3D (unknown origin) at 1 to 10 uM; details: dose 1-10 µM; procedure, shortened: as §1
[24] = biological target: DNA (cytosine-5)-methyltransferase 1 (Homo sapiens) (UniProt P26358); assay: Inhibition of DNMT1 (unknown origin) at 1 to 10 uM; details: dose 1-10 µM; procedure, shortened: as §1
[25] = biological target: DNA (cytosine-5)-methyltransferase 3A (Homo sapiens) (UniProt Q9Y6K1); assay: Inhibition of DNMT3A (unknown origin) at 1 to 10 uM; details: dose 1-10 µM; procedure, shortened: as §1
[26] = biological target: DNA (cytosine-5)-methyltransferase 3B (Homo sapiens) (UniProt Q9UBC3); assay: Inhibition of DNMT3B (unknown origin) at 1 to 10 uM; details: dose 1-10 µM; procedure, shortened: as §1
[27] = biological target: Histone-lysine N-methyltransferase, H3 lysine-79 specific (Homo sapiens) (UniProt Q8TEK3); assay: Inhibition of DOT1L (unknown origin) at 1 to 10 uM; details: dose 1-10 µM; procedure, shortened: as §1
[28] = biological target: Histone-lysine N-methyltransferase ASH1L (Homo sapiens) (UniProt Q9NR48); assay: Inhibition of ASH1L (unknown origin) at 1 to 10 uM; details: dose 1-10 µM; procedure, shortened: as §1
[29] = biological target: Histone-lysine N-methyltransferase, H3 lysine-36 specific (Homo sapiens) (UniProt Q96L73); assay: Inhibition of NSD1 (unknown origin) at 1 to 10 uM; details: dose 1-10 µM; procedure, shortened: as §1
[30] = biological target: Histone-lysine N-methyltransferase NSD2 (Homo sapiens) (UniProt O96028); assay: Inhibition of NSD2 (unknown origin) at 1 to 10 uM; details: dose 1-10 µM; procedure, shortened: as §1
[31] = biological target: Histone-lysine N-methyltransferase NSD3 (Homo sapiens) (UniProt Q9BZ95); assay: Inhibition of NSD3 (unknown origin) at 1 to 10 uM; details: dose 1-10 µM; procedure, shortened: as §1
HEK293T [32] = assay: Inhibition of FLAG-tagged PRMT6 V86K/D88A mutant (unknown origin) expressed in HEK293T assessed as reduction in H3R2me2a level measured after 20 hrs by SDS gel electrophoresis relative to control; format: cell-based; details: Homo sapiens
Procedure, shortened: (§2)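 HEK293T cells were grown in DMEM with 10% FBS and penicillin/streptomycin. The next day they were transfected with FLAG-PRMT6 or the V86K/D88A mutant (1 μg DNA per well). After 4 h, medium was replaced with titrated compound for 20 h. Cells were lysed in benzonase-containing buffer, SDS was added to 1%, and lysates were western blotted for H3R2me2a or H4R3me2a, total H3/H4 and FLAG, with infrared detection at 800/700 nm.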

HEK293T [33] = assay: Inhibition of FLAG-tagged PRMT6 V86K/D88A mutant (unknown origin) expressed in HEK293T assessed as reduction in H4R3me2a level measured after 20 hrs by SDS gel electrophoresis relative to control; format: cell-based; details: Homo sapiens; procedure, shortened: as §2
HEK-293T [34] = assay: Cytotoxicity against HEK293T cells at up to 10 uM measured after 3 days by CCK8 assay; format: cell-based; details: human, 72 h, time 3 day
Procedure, shortened: (§3)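 Cells (1 × 10^4 per well) were seeded and, after 24 h, exposed for 3 days to serially diluted compound starting at 10 μM. CCK-8 (WST-8) reagent was then added for 4 h at 37 °C, and absorbance was read at 450 nm. Values are the average ± SD of three replicate experiments.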

PNT2 = assay: Cytotoxicity against PNT2 cells at up to 10 uM measured after 3 days by CCK8 assay; format: cell-based; details: human, pnt2, 72 h, time 3 day; procedure, shortened: as §3
MCF7 = assay: Cytotoxicity against MCF7 cells at up to 10 uM measured after 3 days by CCK8 assay; format: cell-based; details: human, mcf7, 72 h, time 3 day; procedure, shortened: as §3
[35] = biological target: Protein arginine N-methyltransferase 9 (Homo sapiens) (UniProt Q6P2P2); assay: Inhibition of PRMT9 (unknown origin) at 1 to 10 uM; details: dose 1-10 µM
[36] = Inhibition of PRMT6 mutant 20 (unknown origin) using biotinylated H4(1 to 24) peptide as substrate preincubated for 20 mins in presence of [3H]SAM followed by substrate addition by scintillation proximity assay; design: species or system Homo sapiens
[37] = Inhibition of PRMT6 mutant 19 (unknown origin) using biotinylated H4(1 to 24) peptide as substrate preincubated for 20 mins in presence of [3H]SAM followed by substrate addition by scintillation proximity assay; design: species or system Homo sapiens
[38] = Inhibition of PRMT6 mutant 17 (unknown origin) using biotinylated H4(1 to 24) peptide as substrate preincubated for 20 mins in presence of [3H]SAM followed by substrate addition by scintillation proximity assay; design: species or system Homo sapiens
HEK-293T [39] = assay: Cytotoxicity against HEK293T cells at 30 uM measured after 20 hrs by Western blot analysis; details: human
[40] = biological target: Protein arginine N-methyltransferase 6 (Homo sapiens, UniProt Q96LA8); assay: Inhibition of PRMT6 (unknown origin)

Histone-lysine N-methyltransferase 2C (Homo sapiens), sequence (Q8NEZ4 whole entry): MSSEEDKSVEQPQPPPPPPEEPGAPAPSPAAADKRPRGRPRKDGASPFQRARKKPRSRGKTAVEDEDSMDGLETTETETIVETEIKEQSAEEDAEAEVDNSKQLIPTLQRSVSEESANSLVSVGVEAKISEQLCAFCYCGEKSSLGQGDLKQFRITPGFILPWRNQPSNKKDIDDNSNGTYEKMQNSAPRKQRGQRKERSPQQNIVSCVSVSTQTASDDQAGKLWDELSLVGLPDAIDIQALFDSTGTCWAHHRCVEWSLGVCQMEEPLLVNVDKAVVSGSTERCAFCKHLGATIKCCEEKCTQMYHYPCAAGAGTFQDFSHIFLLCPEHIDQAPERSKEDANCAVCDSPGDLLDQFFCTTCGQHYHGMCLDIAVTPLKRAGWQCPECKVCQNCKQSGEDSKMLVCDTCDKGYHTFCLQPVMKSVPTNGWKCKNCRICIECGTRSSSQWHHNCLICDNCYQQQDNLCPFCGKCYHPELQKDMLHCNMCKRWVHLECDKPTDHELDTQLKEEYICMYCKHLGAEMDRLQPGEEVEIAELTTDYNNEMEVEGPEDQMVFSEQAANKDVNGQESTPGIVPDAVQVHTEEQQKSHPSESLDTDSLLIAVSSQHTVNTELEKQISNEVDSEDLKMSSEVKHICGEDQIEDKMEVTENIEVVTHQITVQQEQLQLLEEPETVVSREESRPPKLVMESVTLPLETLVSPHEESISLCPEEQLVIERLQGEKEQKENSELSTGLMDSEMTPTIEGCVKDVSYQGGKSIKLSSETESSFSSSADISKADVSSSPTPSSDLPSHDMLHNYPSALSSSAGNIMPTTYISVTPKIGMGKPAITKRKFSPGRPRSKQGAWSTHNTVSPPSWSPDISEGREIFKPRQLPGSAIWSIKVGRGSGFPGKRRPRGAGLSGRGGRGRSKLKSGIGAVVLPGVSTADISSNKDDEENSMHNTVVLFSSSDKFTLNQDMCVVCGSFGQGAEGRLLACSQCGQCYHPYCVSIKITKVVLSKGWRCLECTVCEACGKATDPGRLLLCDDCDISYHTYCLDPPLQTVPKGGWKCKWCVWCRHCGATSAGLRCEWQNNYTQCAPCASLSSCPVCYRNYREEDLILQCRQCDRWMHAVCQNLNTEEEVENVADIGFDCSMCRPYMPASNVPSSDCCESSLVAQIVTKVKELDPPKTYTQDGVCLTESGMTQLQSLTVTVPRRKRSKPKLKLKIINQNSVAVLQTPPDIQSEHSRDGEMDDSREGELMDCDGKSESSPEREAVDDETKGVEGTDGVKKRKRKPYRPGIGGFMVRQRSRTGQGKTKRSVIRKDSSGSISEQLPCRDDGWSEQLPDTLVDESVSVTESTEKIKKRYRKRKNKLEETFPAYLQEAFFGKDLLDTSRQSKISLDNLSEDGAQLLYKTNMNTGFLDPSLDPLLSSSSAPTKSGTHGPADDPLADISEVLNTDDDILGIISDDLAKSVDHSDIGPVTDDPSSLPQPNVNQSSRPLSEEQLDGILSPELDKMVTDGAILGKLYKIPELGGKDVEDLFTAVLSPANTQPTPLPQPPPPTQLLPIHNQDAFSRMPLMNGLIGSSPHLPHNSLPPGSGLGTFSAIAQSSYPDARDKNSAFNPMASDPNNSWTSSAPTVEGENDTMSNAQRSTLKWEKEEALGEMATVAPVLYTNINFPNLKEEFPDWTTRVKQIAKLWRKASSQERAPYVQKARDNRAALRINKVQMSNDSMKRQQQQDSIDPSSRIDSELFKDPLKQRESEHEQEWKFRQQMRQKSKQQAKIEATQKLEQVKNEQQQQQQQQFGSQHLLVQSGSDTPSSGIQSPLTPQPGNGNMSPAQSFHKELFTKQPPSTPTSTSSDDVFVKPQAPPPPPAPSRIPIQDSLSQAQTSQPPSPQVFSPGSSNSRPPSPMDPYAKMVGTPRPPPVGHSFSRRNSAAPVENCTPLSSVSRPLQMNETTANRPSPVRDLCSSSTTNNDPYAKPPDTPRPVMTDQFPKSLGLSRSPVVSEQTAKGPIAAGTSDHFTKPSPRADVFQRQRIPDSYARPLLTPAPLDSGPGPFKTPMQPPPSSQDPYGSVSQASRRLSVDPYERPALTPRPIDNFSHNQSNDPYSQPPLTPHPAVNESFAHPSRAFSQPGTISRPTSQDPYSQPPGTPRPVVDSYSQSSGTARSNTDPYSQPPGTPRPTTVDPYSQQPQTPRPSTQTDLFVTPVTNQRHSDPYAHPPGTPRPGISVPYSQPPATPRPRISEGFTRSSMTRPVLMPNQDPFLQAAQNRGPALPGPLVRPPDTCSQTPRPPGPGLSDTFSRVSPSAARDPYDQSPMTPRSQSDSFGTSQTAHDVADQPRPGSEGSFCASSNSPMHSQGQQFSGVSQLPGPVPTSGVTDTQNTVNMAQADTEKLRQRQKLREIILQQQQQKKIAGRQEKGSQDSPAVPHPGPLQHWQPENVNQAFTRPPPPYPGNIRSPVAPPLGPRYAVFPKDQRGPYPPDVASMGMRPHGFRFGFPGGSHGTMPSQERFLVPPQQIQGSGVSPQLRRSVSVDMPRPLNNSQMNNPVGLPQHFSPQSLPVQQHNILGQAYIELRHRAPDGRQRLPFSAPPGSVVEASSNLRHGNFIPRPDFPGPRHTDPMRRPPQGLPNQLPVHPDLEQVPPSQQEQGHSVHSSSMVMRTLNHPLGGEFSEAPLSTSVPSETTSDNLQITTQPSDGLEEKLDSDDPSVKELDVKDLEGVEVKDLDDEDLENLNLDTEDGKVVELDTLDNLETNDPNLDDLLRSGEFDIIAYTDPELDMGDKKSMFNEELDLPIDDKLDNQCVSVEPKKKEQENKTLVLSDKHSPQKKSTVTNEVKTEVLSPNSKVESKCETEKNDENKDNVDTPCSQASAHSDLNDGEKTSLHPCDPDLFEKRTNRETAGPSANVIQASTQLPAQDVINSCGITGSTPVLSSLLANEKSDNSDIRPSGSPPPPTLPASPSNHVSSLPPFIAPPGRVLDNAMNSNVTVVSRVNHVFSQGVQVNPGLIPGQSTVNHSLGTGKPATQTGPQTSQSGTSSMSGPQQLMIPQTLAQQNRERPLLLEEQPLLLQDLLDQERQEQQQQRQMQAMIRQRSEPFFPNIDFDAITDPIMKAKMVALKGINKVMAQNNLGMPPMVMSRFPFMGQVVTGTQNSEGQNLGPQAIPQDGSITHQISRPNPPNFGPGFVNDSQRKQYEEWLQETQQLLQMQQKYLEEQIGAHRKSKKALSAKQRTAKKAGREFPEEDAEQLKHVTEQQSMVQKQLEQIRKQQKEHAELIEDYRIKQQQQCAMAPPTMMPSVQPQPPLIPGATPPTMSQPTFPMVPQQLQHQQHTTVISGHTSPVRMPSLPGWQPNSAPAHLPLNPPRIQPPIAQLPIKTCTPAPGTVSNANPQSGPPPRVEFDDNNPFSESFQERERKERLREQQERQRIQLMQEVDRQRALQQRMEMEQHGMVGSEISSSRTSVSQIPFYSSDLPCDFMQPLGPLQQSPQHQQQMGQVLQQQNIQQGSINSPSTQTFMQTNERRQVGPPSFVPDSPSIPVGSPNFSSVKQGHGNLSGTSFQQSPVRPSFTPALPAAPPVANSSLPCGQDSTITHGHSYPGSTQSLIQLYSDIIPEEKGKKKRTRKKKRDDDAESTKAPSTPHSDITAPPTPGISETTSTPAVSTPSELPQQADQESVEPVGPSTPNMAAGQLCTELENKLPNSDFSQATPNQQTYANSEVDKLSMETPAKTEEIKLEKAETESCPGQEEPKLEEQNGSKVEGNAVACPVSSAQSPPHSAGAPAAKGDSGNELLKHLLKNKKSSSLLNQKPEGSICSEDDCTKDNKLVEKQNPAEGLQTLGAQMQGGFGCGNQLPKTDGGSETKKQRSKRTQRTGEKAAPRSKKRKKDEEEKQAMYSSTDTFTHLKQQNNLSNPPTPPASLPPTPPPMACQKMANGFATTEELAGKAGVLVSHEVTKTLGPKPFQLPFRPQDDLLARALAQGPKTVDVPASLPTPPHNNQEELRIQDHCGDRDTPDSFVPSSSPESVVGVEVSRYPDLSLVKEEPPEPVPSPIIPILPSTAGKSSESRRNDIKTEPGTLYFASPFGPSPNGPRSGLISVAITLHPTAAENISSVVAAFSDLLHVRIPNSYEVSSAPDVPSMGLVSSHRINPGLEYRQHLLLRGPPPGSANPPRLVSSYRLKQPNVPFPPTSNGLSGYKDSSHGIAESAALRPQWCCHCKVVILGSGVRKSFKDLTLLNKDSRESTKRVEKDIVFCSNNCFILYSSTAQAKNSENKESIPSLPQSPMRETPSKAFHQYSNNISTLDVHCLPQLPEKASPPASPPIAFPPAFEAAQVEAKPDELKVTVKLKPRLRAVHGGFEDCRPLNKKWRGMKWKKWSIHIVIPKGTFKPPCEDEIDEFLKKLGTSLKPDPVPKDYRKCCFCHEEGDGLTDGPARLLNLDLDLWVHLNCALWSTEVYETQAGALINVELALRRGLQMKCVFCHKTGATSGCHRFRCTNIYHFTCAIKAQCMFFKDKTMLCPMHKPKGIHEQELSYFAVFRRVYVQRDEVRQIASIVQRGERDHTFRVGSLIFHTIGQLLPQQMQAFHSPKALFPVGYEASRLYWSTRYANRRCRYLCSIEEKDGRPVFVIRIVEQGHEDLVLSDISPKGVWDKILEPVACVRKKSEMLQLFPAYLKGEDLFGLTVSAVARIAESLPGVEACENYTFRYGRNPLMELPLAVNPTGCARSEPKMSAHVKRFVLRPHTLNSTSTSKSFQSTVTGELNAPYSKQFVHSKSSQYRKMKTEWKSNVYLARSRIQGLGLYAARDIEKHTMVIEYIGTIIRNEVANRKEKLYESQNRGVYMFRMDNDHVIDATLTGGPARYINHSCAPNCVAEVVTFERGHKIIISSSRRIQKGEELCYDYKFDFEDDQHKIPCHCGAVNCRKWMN
RNA 5'-monophosphate methyltransferase (Homo sapiens), sequence (Q7Z5W3 whole entry): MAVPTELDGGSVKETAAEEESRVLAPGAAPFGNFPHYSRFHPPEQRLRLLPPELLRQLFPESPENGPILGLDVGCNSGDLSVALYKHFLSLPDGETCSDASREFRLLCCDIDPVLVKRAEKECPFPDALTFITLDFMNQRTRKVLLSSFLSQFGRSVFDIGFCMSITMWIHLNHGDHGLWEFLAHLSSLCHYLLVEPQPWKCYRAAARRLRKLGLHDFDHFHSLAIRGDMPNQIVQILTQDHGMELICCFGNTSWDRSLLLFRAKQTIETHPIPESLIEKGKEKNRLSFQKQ

| Structure (SMILES) | inhibition [1] | inhibition [2] | inhibition [3] | inhibition [4] | inhibition [5] | inhibition [6] | inhibition [7] | inhibition [8] | inhibition [9] | inhibition [10] | inhibition [11] | inhibition [12] | inhibition [13] | inhibition [14] | inhibition [15] | inhibition [16] | inhibition [17] | inhibition [18] | inhibition [19] | inhibition [20] | also measured |
| --- | --- | --- | --- | --- | --- | --- | --- | --- | --- | --- | --- | --- | --- | --- | --- | --- | --- | --- | --- | --- | --- |
| Cc1cc(C)cc([C@@H]2c3cc(C)ccc3NC(=O)CN2C(=O)c2ccc(Br)s2)c1 | inactive | inactive | inactive | inactive | inactive | inactive | inactive | inactive | inactive | inactive | inactive | inactive | inactive | inactive | inactive | inactive | inactive | inactive | inactive | inactive | inhibition [21]: inactive; inhibition [22]: inactive; inhibition [23]: inactive; inhibition [24]: inactive; inhibition [25]: inactive; inhibition [26]: inactive; inhibition [27]: inactive; inhibition [28]: inactive; inhibition [29]: inactive; inhibition [30]: inactive; inhibition [31]: inactive; inhibition (HEK293T [32]): 100%; inhibition (HEK293T [33]): 100%; Activity (HEK-293T [34]): Non-Toxic; Activity (PNT2): Non-Toxic; Activity (MCF7): Non-Toxic; inhibition [35]: inactive |
| Cc1ccc2c(c1)[C@@H](c1ccc(F)cc1)N(C(=O)c1ccc(Br)o1)CC(=O)N2 | – | – | – | – | – | – | – | – | – | – | – | – | – | – | – | – | – | – | – | – | pIC50 [36]: 4.39; pIC50 [37]: 4.77; pIC50 [38]: 4.34 |
| Cc1cc(C)cc([C@H]2c3cc(C)ccc3NC(=O)CN2C(=O)c2ccc(Br)s2)c1 | inactive | inactive | inactive | inactive | inactive | inactive | inactive | inactive | inactive | inactive | inactive | inactive | inactive | inactive | inactive | inactive | inactive | inactive | inactive | inactive | inhibition [21]: inactive; inhibition [22]: inactive; inhibition [23]: inactive; inhibition [24]: inactive; inhibition [25]: inactive; inhibition [26]: inactive; inhibition [27]: inactive; inhibition [28]: inactive; inhibition [29]: inactive; inhibition [30]: inactive; inhibition [31]: inactive; Activity (PNT2): Non-Toxic; Activity (MCF7): Non-Toxic; inhibition [35]: inactive; Activity (HEK-293T [39]): Toxic |
| CNCCN1CCC(OCc2ccccc2)CC1 | – | – | – | – | – | – | – | – | – | – | – | – | – | – | – | – | – | – | – | – | pIC50 [40]: 7.47 |

— ChEMBL document CHEMBL5030506 (J Med Chem, 2021)
